Laboratory results from ChEMBL document CHEMBL3414568, “Synthesis and antiproliferative activity of 3-(2-chloroethyl)-5-methyl-6-phenyl-8-(trifluoromethyl)-5,6-dihydropyrazolo[3,4-f][1,2,3,5]tetrazepin-4-(3H)-one” (Eur J Med Chem, 2015).

Columns and labels:
[1] = Cytotoxicity against human HL60 cells assessed as growth inhibition after 48 hrs by trypan blue staining-based hemocytometric analysis; format: functional; conditions: HL-60, 48 h
Method in brief: (§1)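 2 × 10⁵ cells per well in 1 mL complete medium treated with various concentrations from freshly prepared DMSO solution (DMSO ≤0.3% v/v final). After 48 h, trypan blue staining and hemocytometer counting of viable cells, expressed as percentage of control proliferation.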

[2] = Cytotoxicity against human HL60R cells expressing p-glycoprotein assessed as growth inhibition after 48 hrs by trypan blue staining-based hemocytometric analysis; format: functional; method in brief: as §1
[3] = Induction of apoptosis in human HL60R cells expressing p-glycoprotein after 48 hrs by acridine orange/ethidium bromide staining-based fluorescence microscopic analysis; format: functional, cell-based
Method in brief: (§2)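 After 48 h exposure to various concentrations, 2 × 10⁵ cells centrifuged (300 × g) and resuspended in acridine orange/ethidium bromide dye mixture. Examined under oil immersion, 100× objective, by fluorescence microscopy. Live cells take up acridine orange (green) and exclude ethidium bromide (red); apoptotic and necrotic cells scored morphologically.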

K562 [4] = assay: Cytotoxicity against human K562 cells expressing Bcr-Abl assessed as growth inhibition after 48 hrs by trypan blue staining-based hemocytometric analysis; format: functional; conditions: K562, 48 h; method in brief: as §1
K562 [5] = assay: Induction of apoptosis in human K562 cells expressing Bcr-Abl after 48 hrs by acridine orange/ethidium bromide staining-based fluorescence microscopic analysis; format: functional, cell-based; conditions: K562, 48 h; method in brief: as §2
HepG2 [6] = assay: Induction of apoptosis in human HepG2 cells after 48 hrs by acridine orange/ethidium bromide staining-based fluorescence microscopic analysis; format: functional, cell-based; conditions: HepG2, 48 h; method in brief: as §2
K562 [7] = assay: Cell cycle arrest in human K562 cells expressing Bcr-Abl assessed as accumulation at G0-G1 phase at 30 uM after 48 hrs by propidium iodide staining-based flow cytometry (reference value: 44.65 +/- 6.8%); format: functional
Method in brief: (§3)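 K562 cells cultured with or without 30 µM compound for 24 h and 48 h. Cells washed once in ice-cold PBS, resuspended at 10⁶/mL in hypotonic propidium iodide solution with nonidet P-40 0.03% (v/v) in 0.1% sodium citrate, 30 min incubation, flow cytometry single-parameter DNA histograms. G0-G1/S/G2-M % calculated on cycling cells only; subG0-G1 % on total cell number.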

K562 [8] = assay: Cell cycle arrest in human K562 cells expressing Bcr-Abl assessed as accumulation at subG0-G1 phase at 30 uM after 24 hrs by propidium iodide staining-based flow cytometry (reference value: 3.21 +/- 0.4%); format: functional; method in brief: as §3
WiDr = assay: Cytotoxicity against human WiDr cells overexpressing MGMT after 48 hrs by trypan blue staining-based hemocytometric analysis; format: functional, cell-based; method in brief: as §1
HL-60 = assay: Induction of apoptosis in human HL60 cells after 48 hrs by acridine orange/ethidium bromide staining-based fluorescence microscopic analysis; format: functional, cell-based; conditions: HL-60, 48 h; method in brief: as §2
K562 [9] = assay: Cell cycle arrest in human K562 cells expressing Bcr-Abl assessed as accumulation at G2-M phase at 30 uM after 48 hrs by propidium iodide staining-based flow cytometry (reference value: 12.16 +/- 2.2%); format: functional; method in brief: as §3
K562 [10] = assay: Cell cycle arrest in human K562 cells expressing Bcr-Abl assessed as accumulation at S phase at 30 uM after 48 hrs by propidium iodide staining-based flow cytometry (reference value: 43.19 +/- 7%); format: functional; method in brief: as §3
K562 [11] = assay: Cell cycle arrest in human K562 cells expressing Bcr-Abl assessed as accumulation at subG0-G1 phase at 30 uM after 48 hrs by propidium iodide staining-based flow cytometry (reference value: 3.21 +/- 0.4%); format: functional; method in brief: as §3
HepG2 [12] = assay: Cytotoxicity against human HepG2 cells assessed as growth inhibition after 48 hrs by trypan blue staining-based hemocytometric analysis; format: functional; conditions: HepG2, 48 h; method in brief: as §1
K562 [13] = assay: Cell cycle arrest in human K562 cells expressing Bcr-Abl assessed as accumulation at G0-G1 phase at 30 uM after 24 hrs by propidium iodide staining-based flow cytometry (reference value: 44.65 +/- 6.8%); format: functional; method in brief: as §3
K562 [14] = assay: Cell cycle arrest in human K562 cells expressing Bcr-Abl assessed as accumulation at G2-M phase at 30 uM after 24 hrs by propidium iodide staining-based flow cytometry (reference value: 12.16 +/- 2.2%); format: functional; method in brief: as §3
K562 [15] = assay: Cell cycle arrest in human K562 cells expressing Bcr-Abl assessed as accumulation at S phase at 30 uM after 24 hrs by propidium iodide staining-based flow cytometry (reference value: 43.19 +/- 7%); format: functional; method in brief: as §3

SMILES | GI50 [1] | GI50 [2] | AC50 [3] | GI50 (K562 [4]) | IC50 (WiDr) | further results
COc1cc([C@@H]2c3cc4c(cc3[C@@H](O[C@@H]3O[C@@H]5CO[C@@H](C)O[C@H]5[C@H](O)[C@H]3O)[C@H]3COC(=O)[C@H]23)OCO4)cc(OC)c1O [ETOPOSIDE] | 0.4 µM | > 400 µM | – | – | – | –
CN1N=Nc2c(C(F)(F)F)nn(-c3ccccc3)c2N(C)C1=O | 21 µM | 30 µM | 38 µM | 40 µM | – | –
CN1C(=O)N(CCCl)N=Nc2c(C(F)(F)F)nn(-c3ccccc3)c21 | 9 µM | 14 µM | 22 µM | 18 µM | 2.3 µM | AC50 (K562 [5]): 37 µM; AC50 (HepG2 [6]): 43 µM; Activity (K562 [7]): 40.97%; Activity (K562 [8]): 15%; AC50 (HL-60): 19 µM; Activity (K562 [9]): 14.79%; Activity (K562 [10]): 44.24%; Activity (K562 [11]): 38.35%; GI50 (HepG2 [12]): 26 µM; Activity (K562 [13]): 43.96%; Activity (K562 [14]): 12.45%; Activity (K562 [15]): 43.59%
Cn1nnc2c(C(N)=O)ncn2c1=O [TEMOZOLOMIDE] | – | – | – | – | 1720 µM | –
COc1cccc2c1C(=O)c1c(O)c3c(c(O)c1C2=O)C[C@@](O)(C(C)=O)C[C@@H]3O[C@H]1C[C@H](N)[C@H](O)[C@H](C)O1 [DAUNORUBICIN] | 0.1 µM | 38 µM | – | – | – | –
